Experimental data reported in PubChem BioAssay AID635 (SRMLSC, 2007).
Hit rate of the full screen: of about 1,300 compounds, about 40 (3%) were called active. No rule for the calls is given here. Not all results are given here. Measured potencies and affinities stand elsewhere.

Assay: growth inhibition of wild-type E. coli BW25113 pool, dose response, OD615 (AID 635);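 also: growth measured after 20 h with compound at 37 °C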
Conditions: pooled mutant strains; at 100 µM (top of the series)
Summary of the method: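 Material: Keio BW25113 knockout pool, 1,275 strains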

Compound | growth inhibition
O=C(CSc1nnnn1C1CCCCC1)Nc1nc2c(s1)CCCC2 | -0.43% (inactive)
Cc1ccc(-n2c(C)cc(C(=O)COC(=O)c3c(C)noc3C)c2C)cc1 | -5.46% (inactive)
OC(COc1ccc(Cl)c2ccccc12)CN1CCN(c2ccccn2)CC1 (stereo not drawn) | -3.05% (inactive)
N#Cc1ccc(CSc2nnc(-c3cccs3)n2-c2ccccc2)cc1 | -1.14% (inactive)
Cn1c(-c2ccc3c(c2)OCO3)cnc1N | -1.76% (active)
Cc1noc(NS(=O)(=O)c2ccc(NC(=O)COc3ccc(Cl)cc3Cl)cc2)c1C | 2.59% (inactive)
CCOc1cccc(NC(=O)C2CC(=O)N(C)C(=Nc3cccc(F)c3)S2)c1 (stereo not drawn) | -8.98% (inactive)
CC(=O)c1c(O)cc(C)n(Nc2nc(C)cc(C)n2)c1=O | -5.46% (inactive)
CCOc1ccc(N(CC(=O)Nc2cccc(Cl)c2)S(=O)(=O)c2c(C)noc2C)cc1 | 2.36% (inactive)
Cc1ccccc1Cn1nc(C)c(NC(=O)c2noc3c2CCc2ccccc2-3)c1C | -4.26% (inactive)
COC(=O)c1ccc(OC)c(CSc2nnc(COc3ccccc3)o2)c1 | 0.08% (inactive)
Clc1ccc(Cl)c(-c2nn3c(COc4ccccc4)nnc3s2)c1 | 2.46% (inactive)
COCCCN1C(=O)c2[nH]nc(-c3ccccc3O)c2C1c1ccc(Cl)cc1 (stereo not drawn) | -4.43% (inactive)
CCCn1nnnc1NC(=O)CSc1ccc(Cl)cc1 | 1.76% (inactive)
COc1ccc(S(=O)(=O)N(Cc2cccs2)C2CCCC2)cc1 | 3.24% (inactive)
CCOC(=O)c1sc(NC(=O)CSc2n[nH]c(-c3ccccc3)n2)c(C#N)c1C | 1.14% (inactive)
COc1ccccc1N1CCN(C(c2ccccc2Cl)c2nnnn2C(C)(C)C)CC1 (stereo not drawn) | -0.1% (inactive)
Cc1ccc(CN2CCSc3ccc(C(=O)N4CCN(c5ncccn5)CC4)cc32)cc1 | -4.07% (inactive)
CCCn1nnc(NC(=O)COc2ccc(C3CCCCC3)cc2)n1 | 6.61% (inactive)
Cc1ccc2nc(NC(=O)CNS(=O)(=O)c3ccc(Br)s3)sc2c1 | 1.78% (inactive)
O=C(c1ccco1)N1CCN(c2c(-c3ccccc3)c3cc(Cl)ccc3[nH]c2=O)CC1 | 0.97% (inactive)
CC(C)OCCCNc1ncnc2c1[nH]c1ccc(F)cc12 | -0.56% (inactive)
CC1CCCC(C)N1C(=O)CN1C(=O)C(C)(C)Oc2ccc(C(=O)NC3CCCCC3)cc21 (stereo not drawn) | -0.3% (inactive)
Cc1onc(-c2ccccc2)c1C(=O)Nc1nnc(N(C)Cc2ccccc2)s1 | -4.99% (inactive)

Compound | growth inhibition
COc1ccc(Cn2c(=O)sc3ccccc32)cc1 | 2.87% (inactive)
Cn1cccc1C(=O)Nc1nc(-c2ccccn2)cs1 | 1.36% (inactive)
Cc1nn(-c2ccccc2)c2sc(C(=O)N(CC(=O)NC(C)(C)C)Cc3ccco3)cc12 | -4.44% (inactive)
CCn1cc(C(=O)Nc2nncs2)c(=O)c2cc(F)c(N3CCN(C(=O)c4ccco4)CC3)cc21 | 15.6% (inactive)
c1ccc(CCN2CCN(c3ncnc4c3cnn4-c3ccccc3)CC2)cc1 | 6.43% (inactive)
Cc1cc(Cl)cc(C)c1OCCCCn1ccnc1 | 8.19% (inactive)
CCOc1ccc(-c2nc(C#N)c(N3CCCCCC3)o2)cc1 | -1.95% (inactive)
CN1CCN(CC(=O)N2CCn3c4c(c5cc(C6CCCCC6)ccc53)CCCC42)CC1 (stereo not drawn) | 1.85% (inactive)
COc1ccc(CN(C(=O)CN2C(=O)COc3ccccc32)C2CCCC2)c(OC)c1 | 6.95% (inactive)
Cc1csc(SCC(=O)Nc2nc(-c3ccccc3)cs2)n1 | 0.45% (inactive)
CCOC(=O)c1csc(Nc2nc3ccc(F)cc3s2)n1 | -0.43% (inactive)
CCn1cc(C(=O)NC2CCCCC2C)c(=O)c2ccc(C)nc21 (stereo not drawn) | 7.04% (inactive)
Cc1cccc(Nc2nc(NCc3ccco3)nc(N3CCOCC3)n2)c1 | 0.54% (inactive)
O=S(=O)(N1CCCCC1)n1c(Cc2ccccc2)nc2ccccc21 | 2.59% (inactive)
Cc1ccc2[nH]c(=O)c(C(c3nnnn3C3CCCC3)N(Cc3cccnc3)Cc3ccco3)cc2c1 (stereo not drawn) | 0.6% (inactive)
O=C(c1ccc2c(=O)n(C3CCCC3)c(=S)[nH]c2c1)N1CCN(C2CCCCC2)CC1 | 0.27% (inactive)
Cc1noc(C)c1S(=O)(=O)N(CCc1ccccc1)Cc1ccccc1 | 3.25% (inactive)
Cc1ccc(Cl)cc1NC(=O)CC(O)(C(F)(F)F)C(F)(F)F | 15.3% (inactive)
COc1ccc(NS(=O)(=O)c2ccc3oc(Nc4ccc5c(c4)OCCO5)nc3c2)cc1 | -4.76% (inactive)
O=C(COc1ccccc1)Nc1ccccc1N1CCCCC1 | -2.29% (inactive)
Cc1ccc(-n2c(C)cc(C3N=C(N)Nc4nc5ccccc5n43)c2C)c(C)c1 (stereo not drawn) | 6.51% (inactive)
Cc1[nH]n2c(=O)c3c(nc2c1-c1ccc(Cl)cc1)CCC3 | -1.19% (inactive)
COc1ccc(-c2[nH]c(-c3cccc(OC)c3)nc2SCC(=O)NCc2ccco2)cc1 | -2.87% (inactive)
Cc1cc(C)c(O)c(-c2cc(C(=O)Nc3ccc(S(=O)(=O)N4CCOCC4)cc3)[nH]n2)c1 | 3.2% (inactive)
